Screening data from PubChem BioAssay.
CSN inh: inhibitors of CSN-mediated cullin deneddylation, primary screen, biochemical, fluorescence polarization, uHTS; COP9 signalosome complex subunit 5 (Homo sapiens), Q92905; Purified CSN, SCF-Nedd8-OG deneddylation; inhibition, % at 12.5 µM; 360,000 tested, 0.38% active;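 active means pattern-corrected inhibition above about 35%, with an unprinted fluorescence ratio check between 0.5 and 1.5, limit read from the data, passing the limit was not always enough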;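 further: 0% = enzyme with substrate and 100% = substrate without enzyme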
Target sequence (Q92905 whole entry, looked up, one chain of several): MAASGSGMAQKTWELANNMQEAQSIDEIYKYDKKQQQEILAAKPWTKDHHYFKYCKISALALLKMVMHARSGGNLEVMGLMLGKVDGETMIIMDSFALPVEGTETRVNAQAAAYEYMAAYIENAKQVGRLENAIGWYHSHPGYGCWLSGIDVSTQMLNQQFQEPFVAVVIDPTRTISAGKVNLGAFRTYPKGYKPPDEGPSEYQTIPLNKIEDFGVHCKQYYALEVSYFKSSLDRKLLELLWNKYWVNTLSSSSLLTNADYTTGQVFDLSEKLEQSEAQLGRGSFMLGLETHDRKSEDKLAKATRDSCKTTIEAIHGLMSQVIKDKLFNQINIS
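Assay system: HEK293T-derived human Csn5 enzyme; quantity: 0.24 nM enzyme; medium: Tris/NaCl/DTT buffer, pH 7.5; also added: substrate SCFSkp2-Nedd8OG, 10 nM; doses: 12.5 µM compound; schedule: 90 min reaction at room temperature; signal: FP; read-out: % inhibition of substrate cleavage by Csn5; benchmarks: substrate-only high control, full reaction low control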
PKA-R1A act: activators of PKA-R1A holoenzyme, primary screen, biochemical, fluorescence polarization, Cy5-IP20, bovine R1A, mouse PKAc. cAMP-dependent protein kinase type I-alpha regulatory subunit (Bos taurus) + …. PKA-R1A dissociation; scaled: DMSO 0%, 113 µM cGMP 100%. activation, % at 11.4 µM. 340,000 tested, 0.083% active. AID 504707, 2011;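 active means percent activation above the mean of all tested compounds plus 3 SD, cut at about 19% in these data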;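 further: higher means more PKAc released from R1A so a rise in polarization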
PKA-R2B activ: activators of PKA-R2B holoenzyme, primary screen, biochemical, fluorescence polarization, Cy5-IP20, human. 340,000 tested, 0.079% active. activation, % at 11.4 µM. PKA-R2B holoenzyme dissociation; R2B truncated from residue 108, S112A mutant; 0% DMSO only, 100% 113 µM cGMP;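 active means activation above a cutoff set at the mean over all compounds plus 3 SD, cut at about 18% in these data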;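 further: higher means more holoenzyme dissociation and a rise in polarization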
Rpn11 block: Rpn11 (PSMD14) deubiquitinase inhibitors, primary screen, biochemical, fluorescence polarization, uHTS; 26S proteasome non-ATPase regulatory subunit 14 (Homo sapiens), O00487; human 26S proteasome, Ub4-pepOG fluorescence polarization; 20S core pre-blocked with epoxomicin; calls only at 20 µM; 360,000 tested, 0.59% active;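 active means inhibition at 20 µM, scaled to each plate's controls, above about 33%, limit read from the data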
Target sequence (O00487 whole entry, looked up): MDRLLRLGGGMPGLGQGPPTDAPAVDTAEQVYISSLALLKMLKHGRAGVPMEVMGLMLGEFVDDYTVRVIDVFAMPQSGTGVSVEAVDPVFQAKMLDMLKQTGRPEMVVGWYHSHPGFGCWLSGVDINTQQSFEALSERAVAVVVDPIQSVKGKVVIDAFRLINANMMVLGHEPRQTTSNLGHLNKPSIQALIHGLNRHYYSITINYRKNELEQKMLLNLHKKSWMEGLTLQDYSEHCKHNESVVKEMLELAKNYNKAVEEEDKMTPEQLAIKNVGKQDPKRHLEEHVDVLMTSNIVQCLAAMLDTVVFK
TPT1 inh: Candida albicans TPT1 enzyme inhibitors, primary screen, biochemical, fluorescence polarization; 300,000 tested, 0.81% active; AID 1962, 2009; recombinant caTPT1, FP RNA substrate dephosphorylation; tRNA 2'-phosphotransferase TPT1 (Candida albicans SC5314); inhibition, % at 5 µM;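 active means inhibition above the mean of all tested compounds plus 3 SD, set per screening campaign, cut at about 24% in these data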;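 further: plate controls were DMSO alone for no effect and ferristatin control at 100 nM for full effect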
HNF4A DNA FP: change in binding of human HNF4A to DNA, primary screen, biochemical, fluorescence polarization, FITC-DNA; activity change, % at 10 µM; 1 h; 360,000 tested, 0.3% active; AID 1224865, 2016; Hepatocyte nuclear factor 4-alpha (Homo sapiens), P41235; in the data active means activity change above about 30%, passing the limit was not always enough
The depositor's hits bear a star; i = inactive; / = not tested or not shown; + = active, no number. Shown are actives, neighbours in structure and some others; about 1.6% of the full set was active somewhere.

SMILES | CSN inh | PKA-R1A act | PKA-R2B activ | Rpn11 block | TPT1 inh | HNF4A DNA FP
O=S(=O)(Cc1noc(-c2ccc(Cl)cc2)n1)Cc1ccco1 | 38* | / | / | i | 1 | 14
O=C(Nc1cccc2[nH]ncc12)c1ccc(F)cc1 | 10 | 19* | -3 | i | -1 | 4
CSC1=N/C(=C\c2ccccc2F)C(=O)S1 | 4 | -9 | -1 | i | 1 | -5
CCOC(=O)c1sc(N/N=C/c2ccccc2)nc1C | -4 | 0 | -10 | i | 0 | 0
Cc1ccc2c(c1C)NC(C(=O)O)C1CC=CC21 (stereo unspecified) | 28 | 1 | -1 | i | 26* | -52
Cc1ccc(C2=NN(S(C)(=O)=O)C(c3ccc4c(c3)OCO4)C2)cc1 (stereo unspecified) | 12 | 3 | -3 | i | 0 | 51*
Cc1ccc(NC(=O)CN2C(=O)NC(C)(C)C2=O)cc1S(=O)(=O)N1CCCCCC1 | 0 | 1 | 6 | i | / | 33*
CCCCN(CCCC)c1nc2ccccc2nc1C(C#N)C(=O)NCCCOC (stereo unspecified) | 99* | 1 | 3 | / | 8 | -1
O=C(O)c1ccc(N=Nc2c(O)[nH]c3ccc(Br)cc23)cc1 | 8 | -12 | 5 | i | 7 | 1
CCOc1cc(C2C(C#N)=C(N)SC(N)=C2C#N)ccc1OCCN1CCOCC1 | 6 | -1 | -15 | i | 46* | 4
Cc1ccc(N(C(=O)Nc2ccccc2)C2=NCC(C)S2)cc1 (stereo unspecified) | 0 | 5 | 7 | i | -1 | 33*
Cc1sc2c(c1C)C(=O)/C(=C\Nc1ccncc1)S(=O)(=O)N2C | 35* | 8 | 8 | i | -2 | 7
O=C(COC(=O)c1ccc([N+](=O)[O-])s1)Nc1ncc(C(F)(F)F)cc1Cl | 38* | -18 | -5 | i | 10 | 13
CS(=O)(=O)N(CC(=O)N1CCN(Cc2ccccc2)CC1)Cc1ccccc1 | 82* | 1 | -6 | i | -2 | -4
O=C(Nc1cccc(C(=O)O)c1)/C(=C\c1ccc2c(c1)OCO2)NC(=O)c1ccccc1Br | -1 | -1 | 2 | i | / | -1
c1ccc(CNc2c3c(nc4ncnn24)CCC3)cc1 | 4 | 9 | -5 | i | -4 | 63*
Cc1cccc(C)c1NC(=O)C(c1ccccc1F)n1c(=O)c(-c2ccco2)nc2ccccc21 (stereo unspecified) | 23 | / | / | / | / | 45*
O=C(c1ccco1)N1CCN(C(=O)C2CCN(S(=O)(=O)Cc3ccccc3)CC2)CC1 | 62* | -1 | -5 | i | -2 | 3
CCC(=O)Nc1c(C#N)c2nc3ccccc3nc2n1-c1ccccc1C | -1 | -1 | -8 | i | 2 | 1
O=C(NCc1ccco1)c1cccc2c1C(=O)c1ccc(/C=C/c3ccccc3)cc1S2(=O)=O | 55* | -1 | -13 | i | / | -18
CC(=O)c1csc(COc2ccccc2)n1 | 2 | -14 | 3 | i | -2 | 63*
Cc1nn(-c2ccccc2)c(Cl)c1/C=N/Nc1nc2ccccc2[nH]1 | 4 | -1 | -8 | i | 1 | 68*
O=C(/C=C/Nc1ccc(S(=O)(=O)Nc2ncccn2)cc1)c1cccs1 | 2 | 0 | -6 | i | -1 | 2
CCOC(=O)C1=C(C)N=c2sc(=Cc3ccc(OCC(=O)O)cc3)c(=O)n2C1c1ccc(SC)cc1 (stereo unspecified) | 38* | / | / | + | / | 6
Cn1c(C(=O)NN)cc2cc(Oc3ccccc3)ccc21 | -3 | 4 | -2 | i | 0 | 0
SMILES | CSN inh | PKA-R1A act | PKA-R2B activ | Rpn11 block | TPT1 inh | HNF4A DNA FP
CNc1c(NS(=O)(=O)c2ccc(CC(C)C)cc2)c(=O)oc2ccccc12 | -3 | 2 | 3 | i | -1 | 1
COc1ccc(S(=O)(=O)Nc2cccc3c2O[C@@H](CN(C)Cc2ccc(C(=O)O)cc2)[C@@H](C)CN([C@H](C)CO)C3=O)cc1 | -2 | 5 | 4 | i | / | 5
Cc1ccc(S(=O)(=O)N(C)C)cc1NC(=O)CSc1nnc(C2CC2)n1C1CC1 | 1 | 15 | 9 | i | / | 0
O=C(O)Cn1cc(/C=N/Nc2ccc([N+](=O)[O-])cn2)c2ccccc21 | 8 | -4 | -7 | i | / | 6
CCCC(NC(=O)Cc1c(C)c2cc3c(C)c(C)oc3c(C)c2oc1=O)C(=O)N[C@@H](Cc1ccccc1)C(=O)O (stereo partly specified) | 33 | -9 | -9 | + | 1 | -20
CN(C)c1cc[n+](CC(=O)c2ccc(-c3ccccc3)cc2)cc1 | -2 | 1 | -4 | i | 0 | 1
COC(=O)c1scc2c(=O)cc(C(F)(F)F)[nH]c12 | -6 | -1 | -9 | i | -12 | -9
Cc1cc(N2CCN(c3ccc(C(F)(F)F)cc3[N+](=O)[O-])CC2)c2ccccc2n1 | 6 | -15 | -10 | i | 1 | 2
Cc1ccnc(SCc2ccc(C(=O)O)cc2)n1 | 2 | -2 | 13 | i | 2 | 69*
CCn1cc(C(=O)NCCN(C)C)c(=O)c2cc(F)c(N3CCN(C)CC3)cc21 | 0 | 0 | -9 | i | -2 | -4
Cc1ccc(C(=O)Oc2oc(-c3ccccc3)nc2C=Nc2ccc(N(C)C)cc2)cc1 | 47* | -3 | 2 | / | 21 | 2
COCCNC(=O)COc1ccc(C)cc1C(=O)c1cc(C#N)c(=O)n(C2CC2)c1 | -2 | -5 | 2 | i | -2 | -4
COc1ccc(CCN2CC(C(=O)NCc3nc4ccccc4n3C)CCC2=O)cc1 (stereo unspecified) | -1 | -8 | -7 | i | 1 | 2
N#C/C(=C\c1ccccc1OCC(=O)O)c1nc2ccccc2[nH]1 | 5 | 13 | -2 | i | 0 | 2
O=C(OCCNc1ccc(C(F)(F)F)cc1[N+](=O)[O-])c1cc2ccccc2oc1=O | 95* | -8 | -2 | / | -1 | 177
